≈ marks a conversion by molar mass, not a printed value.
Legend:
[1] = Half life of the compound in 0.1 N aqueous HCl at pH 1 at 37 degC after 24 hrs by UPLC method; format: physicochemical
[2] = AUC (0 to 24 hrs) in pentagastrin treated Sprague-Dawley rat at 10 mg/kg, po by UPLC/MS/MS method; format: ADME, organism-based; parameters: dose 10 mg/kg, time < 24 hr, route oral; conditions: in vivo
Summary of the method: (§1)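 Rat gastric-pH model: gastric pH raised with famotidine or lowered with pentagastrin before oral dosing […] as a suspension in 0.5% methyl cellulose / 99.5% water; plasma atazanavir (parent) AUC0–24 h determined.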

[3] = Solubility of the compound in 0.1 N aqueous HCl at pH 1 at 25 degC by UPLC method; format: physicochemical
Rattus norvegicus [4] = assay: Ratio of AUC in pentagastrin treated Sprague-Dawley rat at 10 mg/kg, po to AUC in famotidine treated Sprague-Dawley rat at 10 mg/kg, po; format: ADME, organism-based; conditions: in vivo
Summary of the method: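 Oral suspension in 0.5% methyl cellulose / 99.5% water, given to rats whose gastric pH was modulated by pretreatment with pentagastrin or famotidine.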

[5] = Half life of the compound in phosphate buffer at pH 6.5 at 37 degC after 24 hrs by UPLC method; format: physicochemical
[6] = Efflux ratio of apparent permeability across basolateral to apical over apical to basolateral side in human Caco2 cells; format: ADME, cell-based; conditions: Caco-2
[7] = Trough concentration in Sprague-Dawley rat at 3 mg/kg, po at 24 hrs by UPLC/MS/MS method; format: ADME, organism-based; conditions: in vivo, read-out: Cmin
[8] = Apparent permeability across basolateral to apical side in human Caco2 cells; format: ADME, cell-based; conditions: Caco-2
[9] = Tmax in Sprague-Dawley rat at 3 mg/kg, po after 0.25 to 24 hrs by UPLC/MS/MS method; format: ADME, organism-based; conditions: in vivo
Rattus norvegicus [10] = assay: AUClast in Sprague-Dawley rat at 3 mg/kg, po after 0.25 to 24 hrs by UPLC/MS/MS method; format: ADME, organism-based; parameters: time 0.25-24 hr, dose 3 mg/kg, route oral; conditions: in vivo
[11] = Half life in rat whole blood at 1 uM after 5 to 90 mins by UPLC-MS/MS method; format: ADME, tissue-based
[12] = Solubility of the compound in acetate buffer at pH 4 at 25 degC by UPLC method; format: physicochemical
[13] = AUC (0 to 24 hrs) in Sprague-Dawley rat at 10 mg/kg, po by UPLC/MS/MS method; format: ADME, organism-based; parameters: dose 10 mg/kg, time < 24 hr, route oral; conditions: in vivo
[14] = AUC (0 to 24 hrs) in famotidine treated Sprague-Dawley rat at 10 mg/kg, po by UPLC/MS/MS method; format: ADME, organism-based; parameters: dose 10 mg/kg, time < 24 hr, route oral; conditions: in vivo; summary of the method: as §1
[15] = Half life in rat hepatocytes at 1 uM after 5 to 120 mins by UPLC-MS/MS method; format: ADME, cell-based, Hepatocyte
[16] = Half life of the compound in acetate buffer at pH 4 at 37 degC after 24 hrs by UPLC method; format: physicochemical
[17] = Solubility of the compound in phosphate buffer at pH 6.5 at 25 degC by UPLC method; format: physicochemical
[18] = Oral bioavailability in Sprague-Dawley rat at 3 mg/kg after 0.25 to 24 hrs by UPLC/MS/MS method; format: ADME, organism-based; conditions: in vivo
Rattus norvegicus [19] = assay: Cmax in Sprague-Dawley rat at 3 mg/kg, po after 0.25 to 24 hrs by UPLC/MS/MS method; format: ADME, organism-based; parameters: dose 3 mg/kg, route oral; conditions: in vivo
Rattus norvegicus [20] = assay: Tmax in Sprague-Dawley rat assessed as atazanavir at 3 mg/kg, po equiv of atazanavir after 0.25 to 24 hrs by UPLC/MS/MS method; format: ADME, organism-based; conditions: in vivo
Rattus norvegicus [21] = assay: Trough concentration in Sprague-Dawley rat assessed as atazanavir at 3 mg/kg, po equiv of atazanavir at 24 hrs by UPLC/MS/MS method; format: ADME, organism-based; conditions: in vivo; for Cmin: BLD = below limit of detection; for concentration: read-out: Cmin
Rattus norvegicus [22] = assay: Oral bioavailability in Sprague-Dawley rat assessed as atazanavir at 3 mg/kg equiv of atazanavir after 0.25 to 24 hrs by UPLC/MS/MS method relative to atazanavir; format: ADME, organism-based; conditions: in vivo
Rattus norvegicus [23] = assay: Cmax in Sprague-Dawley rat assessed as atazanavir at 3 mg/kg, po equiv of atazanavir after 0.25 to 24 hrs by UPLC/MS/MS method; format: ADME, organism-based; parameters: dose 3 mg/kg, route oral; conditions: in vivo
Rattus norvegicus [24] = assay: AUClast in Sprague-Dawley rat assessed as atazanavir at 3 mg/kg, po equiv of atazanavir after 0.25 to 24 hrs by UPLC/MS/MS method; format: ADME, organism-based; parameters: time upper 24 hr, dose 3 mg/kg, time lower 0.25 hr, route oral; conditions: in vivo
[25] = Half life of the compound in phosphate buffer at pH 7.4 at 37 degC after 24 hrs by UPLC method; format: physicochemical
[26] = Apparent permeability across apical to basolateral side in human Caco2 cells; format: ADME, cell-based; conditions: Caco-2
Rattus norvegicus [27] = assay: Ratio of AUClast in Sprague-Dawley rat at 3 mg/kg, po equiv of atazanavir to AUC in Sprague-Dawley rat assessed as atazanavir at 3 mg/kg, po equiv of atazanavir; format: ADME, organism-based; conditions: in vivo
Rattus norvegicus [28] = assay: Cmax in Sprague-Dawley rat assessed as (2S,3S)-3-Amino-1-(2-((S)-2-((methoxycarbonyl)amino)-3,3-dimethylbutanoyl)-1-(4-(pyridin-2-yl)benzyl)hydrazinyl)4-phenylbutan-2-yl (S)-2-((Methoxycarbonyl)amino)-3,3-dimethylbutanoate Dihydrochloride at 3 mg/kg, po equiv of atazanavir after 0.25 to 24 hrs by UPLC/MS/MS method; format: ADME, organism-based; parameters: dose 3 mg/kg, route oral; conditions: in vivo
Rattus norvegicus [29] = assay: AUClast in Sprague-Dawley rat assessed as (2S,3S)-3-Amino-1-(2-((S)-2-((methoxycarbonyl)amino)-3,3-dimethylbutanoyl)-1-(4-(pyridin-2-yl)benzyl)hydrazinyl)4-phenylbutan-2-yl (S)-2-((Methoxycarbonyl)amino)-3,3-dimethylbutanoate Dihydrochloride at 3 mg/kg, po equiv of atazanavir after 0.25 to 24 hrs by UPLC/MS/MS method; format: ADME, organism-based; parameters: time lower 0.25 hr, dose 3 mg/kg, time upper 24 hr, route oral; conditions: in vivo
Rattus norvegicus [30] = assay: AUC (0 to 24 hrs) in famotidine treated Sprague-Dawley rat assessed as atazanavir at 10 mg/kg, po equiv of atazanavir by UPLC/MS/MS method; format: ADME, organism-based; parameters: time < 24 hr, dose 10 mg/kg, route oral; conditions: in vivo
Summary of the method: (§2)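 Rat gastric pH model. Gastric pH was modulated by pretreatment with either pentagastrin or famotidine. Dosing was oral as a suspension in 0.5% methyl cellulose / 99.5% water, with parent AUC0–24 h determined in each arm.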

Rattus norvegicus [31] = assay: AUC (0 to 24 hrs) in Sprague-Dawley rat assessed as atazanavir at 10 mg/kg, po equiv of atazanavir by UPLC/MS/MS method; format: ADME, organism-based; parameters: time < 24 hr, dose 10 mg/kg, route oral; conditions: in vivo
Rattus norvegicus [32] = assay: Tmax in Sprague-Dawley rat assessed as (2S,3S)-3-Amino-1-(2-((S)-2-((methoxycarbonyl)amino)-3,3-dimethylbutanoyl)-1-(4-(pyridin-2-yl)benzyl)hydrazinyl)4-phenylbutan-2-yl (S)-2-((Methoxycarbonyl)amino)-3,3-dimethylbutanoate Dihydrochloride at 3 mg/kg, po equiv of atazanavir after 0.25 to 24 hrs by UPLC/MS/MS method; format: ADME, organism-based; conditions: in vivo
Rattus norvegicus [33] = assay: AUC (0 to 24 hrs) in pentagastrin treated Sprague-Dawley rat assessed as atazanavir at 10 mg/kg, po equiv of atazanavir by UPLC/MS/MS method; format: ADME, organism-based; parameters: dose 10 mg/kg, time < 24 hr, route oral; conditions: in vivo; summary of the method: as §2
Rattus norvegicus [34] = assay: Trough concentration in Sprague-Dawley rat assessed as (2S,3S)-3-Amino-1-(2-((S)-2-((methoxycarbonyl)amino)-3,3-dimethylbutanoyl)-1-(4-(pyridin-2-yl)benzyl)hydrazinyl)4-phenylbutan-2-yl (S)-2-((Methoxycarbonyl)amino)-3,3-dimethylbutanoate Dihydrochloride at 3 mg/kg, po equiv of atazanavir at 24 hrs by UPLC/MS/MS method; format: ADME, organism-based; conditions: in vivo, read-out: Cmin
Rattus norvegicus [35] = assay: Oral bioavailability in Sprague-Dawley rat assessed as atazanavir at 3 mg/kg equiv of atazanavir after 0.25 to 24 hrs by UPLC/MS/MS method; format: ADME, organism-based; conditions: in vivo

Structure (SMILES) | half-life [1] [days] | solubility [3] [µg/mL] | half-life [5] [days] | efflux ratio [6] | Papp B→A [8] [×10⁻⁶ cm/s] | half-life at 1 µM [11] [min] | solubility [12] [µg/mL] | half-life at 1 µM [15] [min] | half-life [16] [days] | solubility [17] [µg/mL] | Tmax (Rattus norvegicus [20]) [h] | Cmin (Rattus norvegicus [21]) | F (Rattus norvegicus [22]) [%] | Cmax (Rattus norvegicus [23]) [nM] | AUClast (Rattus norvegicus [24]) [nM·h] | Papp A→B [26] [×10⁻⁶ cm/s] | Ratio AUC (Rattus norvegicus [27]) | concentration (Rattus norvegicus [21]) [nM] | further results
COC(=O)N[C@H](C(=O)N[C@@H](Cc1ccccc1)[C@@H](O)CN(Cc1ccc(-c2ccccn2)cc1)NC(=O)[C@@H](NC(=O)OC)C(C)(C)C)C(C)(C)C [ATAZANAVIR] | > 20.8 | 1690 (≈ 2400 µM) | > 20.8 | > 31 | 47 | > 120 | < 1 | 28 | > 20.8 | < 1 | – | – | – | – | – | – | – | – | AUC(0-t) at 24 h [2]: 2.46 µM·h; Ratio AUC (Rattus norvegicus [4]): 492; concentration at 24 h [7]: 0.25 nM; Tmax [9]: 30 min; AUClast (Rattus norvegicus [10]): 384 nM·h; AUC(0-t) at 24 h [13]: 0.24 µM·h; AUC(0-t) at 24 h [14]: 5 nM·h; bioavailability [18]: 20%; Cmax (Rattus norvegicus [19]): 266 nM
COC(=O)N[C@H](C(=O)NN(Cc1ccc(-c2ccccn2)cc1)C[C@H](OC(=O)[C@@H](NC(=O)OC)C(C)(C)C)[C@H](Cc1ccccc1)NC(=O)OCOC(=O)[C@@H](N)C(C)C)C(C)(C)C.Cl.Cl | > 20.8 | > 1800 | 0.275 | – | – | 20 | > 1500 | < 5 | 13.9 | – | 0.4 | Bld | 4.3 | 56 | 83 | – | – | – | half-life [25]: 108 min
COC(=O)N[C@H](C(=O)NN(Cc1ccc(-c2ccccn2)cc1)C[C@H](OC(=O)[C@@H](NC(=O)OC)C(C)(C)C)[C@@H](N)Cc1ccccc1)C(C)(C)C.Cl.Cl | 15.7 | > 900 | 0.275 | 15 | 34.8 | > 120 | > 400 | 79 | 13.9 | – | 0.4 | Bld | 0.83 | 8 | 16 | 2.3 | 4.9 | – | –
COC(=O)N[C@H](C(=O)NN(Cc1ccc(-c2ccccn2)cc1)C[C@H](OC(=O)[C@@H](NC(=O)OC)C(C)(C)C)[C@H](Cc1ccccc1)NC(=O)OC(OC(=O)[C@@H](N)C(C)C)C(C)C)C(C)(C)C.Cl.Cl (stereo partly specified) | > 20.8 | > 1100 | 4.48 | > 8 | 11.4 | > 120 | 120 | 56 | > 20.8 | 10 | 1.7 | – | 75.3 | 310 | 1446 | < 1.5 | 3.4 | 4.5 | Cmax (Rattus norvegicus [28]): 124 nM; AUClast (Rattus norvegicus [29]): 579 nM·h; AUC (Rattus norvegicus [30]): 1275 nM·h; AUC (Rattus norvegicus [31]): 2093 nM·h; Tmax (Rattus norvegicus [32]): 1.7 h; AUC (Rattus norvegicus [33]): 1332 nM·h; concentration (Rattus norvegicus [34]): 2 nM
COC(=O)N[C@H](C(=O)NN(Cc1ccc(-c2ccccn2)cc1)C[C@H](OC(=O)[C@@H](NC(=O)OC)C(C)(C)C)[C@H](Cc1ccccc1)NC(=O)OCc1oc(=O)oc1C)C(C)(C)C | > 20.8 | > 1800 | 5.02 | – | – | < 5 | < 1 | < 5 | > 20.8 | < 1 | 1.3 | – | 10.1 | 180 | 194 | – | 0.1 | 0.3 | –
COC(=O)N[C@H](C(=O)NN(Cc1ccc(-c2ccccn2)cc1)C[C@H](OC(=O)[C@@H](NC(=O)OC)C(C)(C)C)[C@H](Cc1ccccc1)NC(=O)OC(OC(=O)[C@H](N)C(C)C)C(C)C)C(C)(C)C.Cl.Cl (stereo partly specified) | > 20.8 | > 500 | 8.95 | > 5 | 7.3 | > 120 | > 1430 | 53 | > 20.8 | 27 | 2.3 | – | 8.7 | 37 | 167 | < 1.5 | 50.5 | 0.3 | –
COC(=O)N[C@H](C(=O)N[C@@H](Cc1ccccc1)[C@H](CN(Cc1ccc(-c2ccccn2)cc1)NC(=O)[C@@H](NC(=O)OC)C(C)(C)C)OC(=O)[C@@H](N)C(C)C)C(C)(C)C.Cl.Cl | – | – | – | – | – | – | – | – | – | – | – | Bld | – | 10 | – | – | – | – | F (Rattus norvegicus [35]): 2.2%
